# According to ChEMBL document CHEMBL1146361, “Studies on acyclic pyrimidines as inhibitors of mycobacteria” (Bioorg Med Chem, 2007):
# The source made the active and inactive calls. The calls are words filed in the database; no cut-off is given here.
# Columns and labels:
# [1] = system: Mycobacterium tuberculosis; experiment: Antimycobacterial activity against Mycobacterium tuberculosis H37Ra by MABA; type: functional; set-up: concentration or dose not given beside the values
# Summary of the method: (§1)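 Compounds in DMSO (100× highest final concentration), diluted in 7H9GC; tested at 100, 50, 10 and 1 µg/mL in triplicate, three experiments. Frozen inoculum diluted in 7H9GC. Read visually and spectrophotometrically. […], mean given. Visual MIC = lowest concentration preventing blue-to-pink change.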
# [2] = system: Mycobacterium avium; experiment: Antimycobacterial activity against Mycobacterium avium ATCC 25291; type: functional; set-up: concentration or dose not given beside the values; summary of the method: as §1
# [3] = system: Staphylococcus aureus; experiment: Antibacterial activity against Staphylococcus aureus up to 100 ug/ml after 16 to 20 hrs by broth microdilution method; type: functional, organism-based
# [4] = system: Staphylococcus epidermidis; experiment: Antibacterial activity against Staphylococcus epidermidis up to 100 ug/ml after 16 to 20 hrs by broth microdilution method; type: functional, organism-based
# [5] = system: Enterococcus faecalis; experiment: Antibacterial activity against Enterococcus faecalis up to 100 ug/ml after 16 to 20 hrs by broth microdilution method; type: functional, organism-based
# [6] = system: Bacillus subtilis; experiment: Antibacterial activity against Bacillus subtilis up to 100 ug/ml after 16 to 20 hrs by broth microdilution method; type: functional, organism-based
# [7] = system: Streptococcus pneumoniae; experiment: Antibacterial activity against Streptococcus pneumoniae up to 100 ug/ml after 16 to 20 hrs by broth microdilution method; type: functional, organism-based
# [8] = system: Salmonella typhimurium; experiment: Antibacterial activity against Salmonella Typhimurium up to 100 ug/ml after 16 to 20 hrs by broth microdilution method; type: functional, organism-based; conditions: Salmonella enterica subsp. enterica serovar Typhimurium
# [9] = system: Escherichia coli; experiment: Antibacterial activity against Escherichia coli up to 100 ug/ml after 16 to 20 hrs by broth microdilution method; type: functional, organism-based
# [10] = system: Proteus vulgaris; experiment: Antibacterial activity against Proteus vulgaris up to 100 ug/ml after 16 to 20 hrs by broth microdilution method; type: functional, organism-based
# [11] = system: Pseudomonas aeruginosa; experiment: Antibacterial activity against Pseudomonas aeruginosa up to 100 ug/ml after 16 to 20 hrs by broth microdilution method; type: functional, organism-based
# [12] = system: Mycobacterium tuberculosis; experiment: Antimycobacterial activity against Mycobacterium tuberculosis H37Ra at 100 ug/mL after 24 to 48 hrs by MABA; type: functional; summary of the method: as §1
# [13] = system: Mycobacterium tuberculosis; experiment: Antimycobacterial activity against Mycobacterium tuberculosis H37Ra at 50 ug/mL after 24 to 48 hrs by MABA; type: functional; summary of the method: as §1
# [14] = system: Mycobacterium tuberculosis; experiment: Antimycobacterial activity against Mycobacterium tuberculosis H37Ra at 10 ug/mL after 24 to 48 hrs by MABA; type: functional; summary of the method: as §1
# [15] = system: Mycobacterium avium; experiment: Antimycobacterial activity against Mycobacterium avium ATCC 25291 at 100 ug/mL after 24 to 48 hrs by MABA; type: functional; summary of the method: as §1
# [16] = system: Mycobacterium avium; experiment: Antimycobacterial activity against Mycobacterium avium ATCC 25291 at 50 ug/mL after 24 to 48 hrs by MABA; type: functional; summary of the method: as §1
# [17] = system: HepG2; experiment: Toxicity against HepG2 cells; type: functional, cell-based; conditions: Homo sapiens
Structure (SMILES),Inhibition [1] [%],Inhibition [2] [%],Activity [3],Activity [4],Activity [5],Activity [6],Activity [7],Activity [8],Activity [9],Activity [10],Activity [11],inhibition at 100 µg/mL [12] [%],inhibition at 50 µg/mL [13] [%],inhibition at 10 µg/mL [14] [%],inhibition at 100 µg/mL [15] [%],inhibition at 50 µg/mL [16] [%],Activity [17]
C=C(N=[N+]=[N-])c1cn(COC(CO)CO)c(=O)[nH]c1=O,0,0,inactive,inactive,inactive,inactive,inactive,inactive,inactive,inactive,inactive,,,,,,
O=c1[nH]c(=O)n(COCCO)cc1Br,0,0,inactive,inactive,inactive,inactive,inactive,inactive,inactive,inactive,inactive,,,,,,
[N-]=[N+]=NC(CI)c1cn(COCCO)c(=O)[nH]c1=O (configuration not stated),,,inactive,inactive,inactive,inactive,inactive,inactive,inactive,inactive,inactive,100,100,50,50,50,Not toxic
Cc1cn(COCCO)c(=O)[nH]c1=O,0,0,inactive,inactive,inactive,inactive,inactive,inactive,inactive,inactive,inactive,,,,,,
[N-]=[N+]=NC(CI)c1cn(COC(CO)CO)c(=O)[nH]c1=O (configuration not stated),0,0,inactive,inactive,inactive,inactive,inactive,inactive,inactive,inactive,inactive,,,,,,
[N-]=[N+]=NC(CCl)c1cn(COC(CO)CO)c(=O)[nH]c1=O (configuration not stated),0,0,inactive,inactive,inactive,inactive,inactive,inactive,inactive,inactive,inactive,,,,,,
CCc1cn(COCCO)c(=O)[nH]c1=O,0,0,inactive,inactive,inactive,inactive,inactive,inactive,inactive,inactive,inactive,,,,,,
O=c1[nH]c(=O)n(COCCO)cc1[N+](=O)[O-],0,0,inactive,inactive,inactive,inactive,inactive,inactive,inactive,inactive,inactive,,,,,,
O=c1ccn(COCCO)c(=O)[nH]1,0,0,inactive,inactive,inactive,inactive,inactive,inactive,inactive,inactive,inactive,,,,,,
CCCCCC#Cc1cn(COCCO)c(=O)[nH]c1=O,0,0,inactive,inactive,inactive,inactive,inactive,inactive,inactive,inactive,inactive,,,,,,
C=Cc1cn(COC(CO)CO)c(=O)[nH]c1=O,0,0,inactive,inactive,inactive,inactive,inactive,inactive,inactive,inactive,inactive,,,,,,
Nc1cn(COCCO)c(=O)[nH]c1=O,0,0,inactive,inactive,inactive,inactive,inactive,inactive,inactive,inactive,inactive,,,,,,
O=c1[nH]c(=O)n(COCCO)cc1Cl,0,0,inactive,inactive,inactive,inactive,inactive,inactive,inactive,inactive,inactive,,,,,,
C=Cc1cn(COCCO)c(=O)[nH]c1=O,0,0,inactive,inactive,inactive,inactive,inactive,inactive,inactive,inactive,inactive,,,,,,
[N-]=[N+]=NC(CBr)c1cn(COC(CO)CO)c(=O)[nH]c1=O (configuration not stated),0,0,inactive,inactive,inactive,inactive,inactive,inactive,inactive,inactive,inactive,,,,,,
[N-]=[N+]=NC(CBr)c1cn(COCCO)c(=O)[nH]c1=O (configuration not stated),,,inactive,inactive,inactive,inactive,inactive,inactive,inactive,inactive,inactive,100,100,50,,100,Not toxic
O=c1[nH]c(=O)n(COCCO)cc1F,0,0,inactive,inactive,inactive,inactive,inactive,inactive,inactive,inactive,inactive,,,,,,
O=c1[nH]c(=O)n(COCCO)cc1I,0,0,inactive,inactive,inactive,inactive,inactive,inactive,inactive,inactive,inactive,,,,,,
O=c1[nH]c(=O)n(COC(CO)CO)cc1I [IODACYCLUR],0,0,inactive,inactive,inactive,inactive,inactive,inactive,inactive,inactive,inactive,,,,,,
CCCCCCCCCCC#Cc1cn(COCCO)c(=O)n(C#CCCCCCCCCCC)c1=O,0,0,inactive,inactive,inactive,inactive,inactive,inactive,inactive,inactive,inactive,,,,,,
